Columns and labels:
[1] = Relaxation of KCl-induced contraction in guinea pig terminal ilea assessed as reduction of contraction force at 100 uM; assay type: functional, Cavia porcellus; parameters: scale not given: the % may be the effect or the level left
Outline: (§1)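 Precontracted with 60 mM KCl at a resting tension of 4.9 mN. After a 45 min control period, compound (1–100 µM) was added cumulatively to steady state. Isometric force was recorded as % decrease; IC₅₀ from 4–6 experiments, mean ± SEM.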

[2] = Spasmolytic activity in guinea pig terminal ilea; assay type: functional, Cavia porcellus; outline: as §1
[3] = Spasmolytic activity in guinea pig terminal ilea relative to resveratrol; assay type: functional, Cavia porcellus
Outline: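 Ileal IC₅₀ was measured as for the KCl-precontracted (60 mM) guinea pig terminal ileum with cumulative dosing up to 100 µM. It is expressed as a potency index relative to resveratrol.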

[4] = Toxicity in guinea pig vascular smooth muscle; assay type: tissue-based, Cavia porcellus, Muscle tissue
Outline: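 Guinea pig aortic rings in oxygenated Krebs–Henseleit at 35 °C, contracted with 90 mM KCl. Compound was added cumulatively up to 100 µM, and relaxation of isometric contraction force was recorded.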

[5] = Toxicity in guinea pig heart muscle; assay type: tissue-based, Cavia porcellus, Muscle tissue
Outline: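 Guinea pig heart muscle in oxygenated Krebs–Henseleit at 35 °C. Isometric contraction force was measured in electrically stimulated papillary muscles (Purkinje fibres removed, diameter <0.87 mm). Chronotropic effect was measured as spontaneous activity of isolated right atria. Compounds were added cumulatively. Paired Student's t-test.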

[6] = Relaxation of KCl-induced contraction in guinea pig terminal ilea assessed as reduction of contraction force at 30 uM; assay type: functional, Cavia porcellus; parameters: scale not given: the % may be the effect or the level left; outline: as §1

| Structure (SMILES) | IC50 [2] [µM] | Activity [1] [%] | Activity [3] | Activity [4] | Activity [5] | Activity [6] [%] |
| --- | --- | --- | --- | --- | --- | --- |
| O=C(Nc1c(F)cc(F)cc1F)c1cc([N+](=O)[O-])cc([N+](=O)[O-])c1 | 32.5 | 25.66 | 0.74 | Non-toxic | Non-toxic | – |
| CN(C)c1ccc(NC(=O)c2cc(F)cc(F)c2)cc1 | 30 | 23.93 | 0.8 | Non-toxic | Non-toxic | – |
| O=C(Nc1ccc(F)cc1F)c1cc(F)cc(F)c1 | > 100 | 51.13 | >0.24 | Non-toxic | Non-toxic | – |
| O=C(Nc1c(F)cc(F)cc1F)c1ccc(F)cc1 | 42 | 28.35 | 0.57 | Non-toxic | Non-toxic | – |
| COc1cc(NC(=O)c2cc(F)cc(F)c2)cc(OC)c1OC | 27.5 | 22.87 | 0.87 | Non-toxic | Non-toxic | – |

The next compounds have a lower IC50 [2] than those just listed; values first:

| IC50 [2] [µM] | Structure (SMILES) | Activity [1] [%] | Activity [3] | Activity [4] | Activity [5] | Activity [6] [%] |
| --- | --- | --- | --- | --- | --- | --- |
| 26 | O=C(Nc1c(F)cc(F)cc1F)c1cc(F)cc(F)c1 | 9 | 0.92 | Non-toxic | Non-toxic | – |
| 24 | Oc1ccc(/C=C/c2cc(O)cc(O)c2)cc1 [RESVERATROL] | – | 1 | – | – | – |
| 21 | O=C(Nc1ccc(F)cc1)c1cc(F)cc(F)c1 | 30.55 | 1.14 | Non-toxic | Non-toxic | – |
| 8.5 | O=C(Nc1cc(F)cc(F)c1)c1ccc(F)cc1 | 1.66 | 2.82 | Non-toxic | Non-toxic | – |
| 7.5 | COc1cc(NC(=O)c2ccc(OC(F)(F)F)cc2)cc(OC)c1 | 11.99 | 3.2 | Non-toxic | Non-toxic | – |
| 3.25 | CSc1ccc(NC(=O)c2cc(F)cc(F)c2)cc1 | – | 7.39 | Non-toxic | Non-toxic | 2.8 |

Source: ChEMBL document CHEMBL1150382, “Benzanilides with spasmolytic activity: chemistry, pharmacology, and SAR” (Bioorg Med Chem, 2008)
